Calls of active or inactive are those of the source. The rule behind the calls is not given here.

Test [1] concerns the target T1, E3 ubiquitin-protein ligase Mdm2 (Homo sapiens, UniProt Q00987). Nature of the test: Induction of MDM2 degradation in human RS4:11 cells assessed as downregulation of MDM2 at 1 to 30 nM after 1 hr by Western blot analysis. The class given is cell-based. The gist of the method:
(§1)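 Western blots of MDM2 and p53 protein were run on RS4;11 cells (wild-type p53) in RPMI 1640 with 10% FBS. 2×10^6 cells/well were treated at the indicated concentrations for 1 h or 2 h. Lysis was in ice-cold buffer with protease inhibitor, followed by probing with specific antibodies.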

The next test relates to HL-60. Nature of the test: Antiproliferative activity against human HL60 cells with lack of p53 assessed as cell growth inhibition after 4 days by WST-8 assay. Type of test: functional, cell-based. The gist of the method:
(§2)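 Leukemia cells seeded at 10000–20000 cells/well, breast cancer lines at 5000–10000 cells/well. Serially diluted compound added, then 4 days at 37 °C, 5% CO2. Growth read with WST-8 reagent after at least 1 h, absorbance at 450 nm. RS4;11, MOLM-13 and breast lines were grown in RPMI 1640; MV-4-11 and HL-60 in IMDM; all with 10% FBS. Mean ± SE, at least three independent experiments.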
In general terms: Formazan colour is commonly taken as a measure of viable cells.

Another test is filed under the species Homo sapiens. The test is described as follows: Antiproliferative activity against human RS4:11/IRMI-2 cells harboring p53 hotspot mutation Y236H/R249G assessed as cell growth inhibition after 4 days by WST-8 assay. Type of test: functional, cell-based. A digest of the protocol:
as §2

Test [2] relates to MDA-MB-231. Nature of the test: Antiproliferative activity against human MDA-MB-231 cells harboring mutant p53 assessed as cell growth inhibition after 4 days by WST-8 assay. The class given is functional, cell-based. The gist of the method:
as §2

The test system of test [3] is MDA-MB-468. The test is described as follows: Antiproliferative activity against human MDA-MB-468 cells harboring mutant p53 assessed as cell growth inhibition after 4 days by WST-8 assay. The class given is functional, cell-based. The gist of the method:
as §2

In test [4] the target is T1, E3 ubiquitin-protein ligase Mdm2. The test is described as follows: Induction of MDM2 degradation in human RS4:11 cells assessed as upregulation of p53 at 1 to 30 nM after 1 hr by Western blot analysis. The class given is cell-based. A digest of the protocol:
as §1
Background: A western blot detects proteins with antibodies after separation by electrophoresis.

The target is the same in test [5]. Nature of the test: Induction of MDM2 degradation in human RS4:11 cells assessed as downregulation of MDM2 at 1 to 30 nM after 2 hrs by Western blot analysis. The class given is cell-based. A digest of the protocol: as §1
Test [6] has the same target. Nature of the test: Induction of MDM2 degradation in human RS4:11 cells assessed as upregulation of p53 at 1 to 30 nM after 2 hrs by Western blot analysis. The class given is cell-based. A digest of the protocol: as §1
Test [7] has the same target. Nature of the test: Induction of MDM2 degradation in human RS4:11/IRMI-2 cells harboring p53 hotspot mutation Y236H/R249G assessed as downregulation of MDM2 at 1 to 30 nM after 2 hrs by Western blot analysis. The class given is cell-based. A digest of the protocol:
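RS4;11/IRMI-2 cells are an MDM2 inhibitor-resistant line derived from RS4;11, with p53 mutations confirmed by sequencing. 2×10^6 cells/well were treated 2 h at the indicated concentrations. MDM2 protein was probed by Western blot after lysis in ice-cold buffer with protease inhibitor.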

In test [8] the target is Cellular tumor antigen p53 (Homo sapiens) (UniProt P04637). Nature of the test: Activation of p53 in human RS4:11 cells assessed as increase in CDKN1A mRNA expression at 10 nM after 1 to 2 hrs by qRT-PCR analysis. The class given is cell-based. The gist of the method: (§3)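 RS4;11 cells (RPMI 1640, 10% FBS, 37 °C, 5% CO2) treated with 3 nM or 10 nM compound; total RNA extracted and mRNA of p53 targets MDM2, CDKN1A, PUMA and BAX quantified by qRT-PCR. Mean ± standard error from at least three independent experiments.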
A general note: Quantitative PCR measures a nucleic acid by following its amplification.

For test [9] the target is unchanged. The test is described as follows: Activation of p53 in human RS4:11 cells assessed as increase in MDM2 mRNA expression at 10 nM after 1 to 2 hrs by qRT-PCR analysis. Type of test: cell-based. A digest of the protocol:
as §3

The target is the same in test [10]. The test is described as follows: Activation of p53 in human RS4:11 cells assessed as increase in PUMA mRNA expression at 10 nM after 1 to 2 hrs by qRT-PCR analysis. Type of test: cell-based. A digest of the protocol: as §3
For test [11] the target is unchanged. The test is described as follows: Activation of p53 in human RS4:11 cells assessed as increase in BAX mRNA expression at 10 nM after 1 to 2 hrs by qRT-PCR analysis. The class given is cell-based. The gist of the method: as §3
The test system of test [12] is MDA-MB-231. Nature of the test: Antiproliferative activity against human MDA-MB-231 cells transfected with CRBN siRNA LQ-021086-10-0002 assessed as cell growth inhibition after 4 days by WST-8 assay. The class given is functional, cell-based. To be noted: MDA-MB-231, 72 h, in the assay text read “after 3 days” for “after 4 days”. The gist of the method: (§4)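 MDA-MB-231 or MDA-MB-468 cells transfected for 2 days using Lipofectamine RNAiMAX with MDM2 siRNA, one of two CRBN siRNAs, or non-targeting control siRNA. Compound then added and growth read by WST-8 at 450 nm.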

The subject of test [13] is MDA-MB-231. Nature of the test: Antiproliferative activity against human MDA-MB-231 cells transfected with CRBN siRNA LQ-021086-11-0002 assessed as cell growth inhibition after 4 days by WST-8 assay. The class given is functional, cell-based. As to conditions: MDA-MB-231, 96 h. The gist of the method:
as §4

Test [14] has as its system MDA-MB-468. Nature of the test: Antiproliferative activity against human MDA-MB-468 cells transfected with CRBN siRNA LQ-021086-10-0002 assessed as cell growth inhibition after 4 days by WST-8 assay. The class given is functional, cell-based. As to conditions: MDA-MB-468, 96 h. The gist of the method: as §4
Test [15] deals with MDA-MB-468. Nature of the test: Antiproliferative activity against human MDA-MB-468 cells transfected with CRBN siRNA LQ-021086-11-0002 assessed as cell growth inhibition after 4 days by WST-8 assay. Type of test: functional, cell-based. To be noted: MDA-MB-468, 96 h. The gist of the method:
as §4

For test [16], the system named is MDA-MB-231. Nature of the test: Antiproliferative activity against human MDA-MB-231 cells assessed as cell growth inhibition after 4 days in presence of control siRNA for 3 days followed by compound treatment by WST-8 assay. Type of test: functional, cell-based.
Test [17] deals with MDA-MB-468. The test is described as follows: Antiproliferative activity against human MDA-MB-468 cells assessed as cell growth inhibition after 4 days in presence of control siRNA for 3 days followed by compound treatment by WST-8 assay. The class given is functional, cell-based.
Test [18] concerns the target T2, Protein cereblon/Eukaryotic peptide chain release factor GTP-binding subunit ERF3A/DNA damage-binding protein 1/Cullin-4A (Homo sapiens) (UniProt Q96SW2+Q16531+Q13619+P15170). Nature of the test: Protac activity at GSPT1/CUL4/DDB1/CRBN in human RS4:11 cells expressing wild type p53 assessed as decrease in GSPT1 protein level measured upto 24 hrs by Western blot analysis. The class given is cell-based. A digest of the protocol:
(§5)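 RS4;11 (wild-type p53) or RS4;11/IRMI-2 (MDM2 inhibitor-resistant derivative, mutant p53) cells kept in RPMI 1640 with 10% FBS at 37 °C, 5% CO₂. 2×10^6 cells/well treated at the indicated concentrations and times, then lysed in ice-cold lysis buffer with protease inhibitor. GSPT1 detected by Western blot with a specific antibody.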

In test [19] the target is T2, Protein cereblon/Eukaryotic peptide chain release factor GTP-binding subunit ERF3A/DNA damage-binding protein 1/Cullin-4A (Homo sapiens). The test is described as follows: Protac activity at GSPT1/CUL4/DDB1/CRBN in human RS4:11 cells expressing wild type p53 assessed as decrease in GSPT1 protein level at 10 nM by Western blot analysis. Type of test: cell-based. A digest of the protocol: as §5

For the next test, the system named is RS4-11. The test is described as follows: Antiproliferative activity against human RS4:11 cells expressing wild type p53 assessed as MDM2-independent cell growth inhibition after 4 days by WST-8 assay. Type of test: functional, cell-based. To be noted: RS4-11, 96 h. The gist of the method:
as §2

Test [20] can be described thus: Antiproliferative activity against human RS4:11/IRMI-2 cells harboring p53 hotspot mutation Y236H/R249G assessed as MDM2-independent cell growth inhibition after 4 days by WST-8 assay. The class given is functional, cell-based. To be noted: RS4-11, 96 h. A digest of the protocol:
as §2

Cellular tumor antigen p53 (Homo sapiens), sequence (P04637 whole entry, looked up): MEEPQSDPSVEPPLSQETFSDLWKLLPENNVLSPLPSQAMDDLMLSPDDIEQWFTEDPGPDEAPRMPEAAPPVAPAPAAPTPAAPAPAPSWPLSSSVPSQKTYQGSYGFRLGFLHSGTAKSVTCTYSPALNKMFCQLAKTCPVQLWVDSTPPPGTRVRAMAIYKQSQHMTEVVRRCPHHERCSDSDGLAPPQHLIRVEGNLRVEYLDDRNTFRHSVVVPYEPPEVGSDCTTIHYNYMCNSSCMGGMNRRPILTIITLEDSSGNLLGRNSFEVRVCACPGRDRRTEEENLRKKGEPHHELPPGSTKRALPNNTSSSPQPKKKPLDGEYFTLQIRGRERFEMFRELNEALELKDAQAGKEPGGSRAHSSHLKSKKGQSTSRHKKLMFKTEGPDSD
T1 sequence (Q00987 whole entry, looked up): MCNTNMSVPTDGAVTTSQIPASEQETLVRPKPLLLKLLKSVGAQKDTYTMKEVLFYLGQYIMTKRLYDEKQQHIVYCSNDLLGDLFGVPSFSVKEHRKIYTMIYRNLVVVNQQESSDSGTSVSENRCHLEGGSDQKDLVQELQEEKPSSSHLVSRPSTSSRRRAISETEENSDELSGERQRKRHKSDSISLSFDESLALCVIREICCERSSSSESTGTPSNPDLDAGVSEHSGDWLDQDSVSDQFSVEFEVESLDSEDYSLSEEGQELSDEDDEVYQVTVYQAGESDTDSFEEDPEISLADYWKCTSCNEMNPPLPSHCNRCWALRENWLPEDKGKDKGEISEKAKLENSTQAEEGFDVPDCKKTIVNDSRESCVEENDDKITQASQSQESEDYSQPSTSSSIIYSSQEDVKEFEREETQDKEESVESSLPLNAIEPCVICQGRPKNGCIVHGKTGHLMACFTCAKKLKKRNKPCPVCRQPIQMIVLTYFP
T2 sequence (P15170 whole entry, looked up): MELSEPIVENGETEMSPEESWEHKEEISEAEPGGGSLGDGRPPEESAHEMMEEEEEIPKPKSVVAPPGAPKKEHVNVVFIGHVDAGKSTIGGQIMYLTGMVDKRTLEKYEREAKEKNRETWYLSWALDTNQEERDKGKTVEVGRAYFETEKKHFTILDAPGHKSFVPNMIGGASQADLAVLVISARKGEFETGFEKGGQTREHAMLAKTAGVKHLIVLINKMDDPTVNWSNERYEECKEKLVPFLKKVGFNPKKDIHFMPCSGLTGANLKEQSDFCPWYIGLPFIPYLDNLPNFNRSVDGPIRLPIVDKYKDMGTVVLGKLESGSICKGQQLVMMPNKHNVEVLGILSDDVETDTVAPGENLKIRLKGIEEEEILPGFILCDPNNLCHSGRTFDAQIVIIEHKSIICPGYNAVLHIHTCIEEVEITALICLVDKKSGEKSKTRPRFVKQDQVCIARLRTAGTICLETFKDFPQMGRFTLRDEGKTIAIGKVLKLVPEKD
T2 sequence (Q13619 whole entry, looked up): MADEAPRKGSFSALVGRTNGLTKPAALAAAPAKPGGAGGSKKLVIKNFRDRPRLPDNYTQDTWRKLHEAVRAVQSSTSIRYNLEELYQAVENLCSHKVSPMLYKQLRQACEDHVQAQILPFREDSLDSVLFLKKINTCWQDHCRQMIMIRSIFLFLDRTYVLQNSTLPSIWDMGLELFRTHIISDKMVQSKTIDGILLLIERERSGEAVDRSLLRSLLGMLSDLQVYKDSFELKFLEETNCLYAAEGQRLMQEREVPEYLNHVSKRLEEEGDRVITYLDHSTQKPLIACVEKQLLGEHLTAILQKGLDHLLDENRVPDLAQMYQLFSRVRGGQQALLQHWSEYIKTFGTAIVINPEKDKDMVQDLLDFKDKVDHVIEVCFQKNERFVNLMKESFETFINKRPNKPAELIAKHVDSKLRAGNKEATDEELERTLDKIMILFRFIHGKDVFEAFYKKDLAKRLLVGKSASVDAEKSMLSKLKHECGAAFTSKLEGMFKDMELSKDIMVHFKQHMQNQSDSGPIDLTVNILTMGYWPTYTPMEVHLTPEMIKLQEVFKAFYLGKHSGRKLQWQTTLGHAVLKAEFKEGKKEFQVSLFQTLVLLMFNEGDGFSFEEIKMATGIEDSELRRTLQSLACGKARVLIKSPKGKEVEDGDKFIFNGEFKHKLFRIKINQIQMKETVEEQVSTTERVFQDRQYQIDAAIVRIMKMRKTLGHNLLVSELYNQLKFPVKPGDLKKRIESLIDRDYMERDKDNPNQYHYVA
T2 sequence (Q16531 whole entry, looked up): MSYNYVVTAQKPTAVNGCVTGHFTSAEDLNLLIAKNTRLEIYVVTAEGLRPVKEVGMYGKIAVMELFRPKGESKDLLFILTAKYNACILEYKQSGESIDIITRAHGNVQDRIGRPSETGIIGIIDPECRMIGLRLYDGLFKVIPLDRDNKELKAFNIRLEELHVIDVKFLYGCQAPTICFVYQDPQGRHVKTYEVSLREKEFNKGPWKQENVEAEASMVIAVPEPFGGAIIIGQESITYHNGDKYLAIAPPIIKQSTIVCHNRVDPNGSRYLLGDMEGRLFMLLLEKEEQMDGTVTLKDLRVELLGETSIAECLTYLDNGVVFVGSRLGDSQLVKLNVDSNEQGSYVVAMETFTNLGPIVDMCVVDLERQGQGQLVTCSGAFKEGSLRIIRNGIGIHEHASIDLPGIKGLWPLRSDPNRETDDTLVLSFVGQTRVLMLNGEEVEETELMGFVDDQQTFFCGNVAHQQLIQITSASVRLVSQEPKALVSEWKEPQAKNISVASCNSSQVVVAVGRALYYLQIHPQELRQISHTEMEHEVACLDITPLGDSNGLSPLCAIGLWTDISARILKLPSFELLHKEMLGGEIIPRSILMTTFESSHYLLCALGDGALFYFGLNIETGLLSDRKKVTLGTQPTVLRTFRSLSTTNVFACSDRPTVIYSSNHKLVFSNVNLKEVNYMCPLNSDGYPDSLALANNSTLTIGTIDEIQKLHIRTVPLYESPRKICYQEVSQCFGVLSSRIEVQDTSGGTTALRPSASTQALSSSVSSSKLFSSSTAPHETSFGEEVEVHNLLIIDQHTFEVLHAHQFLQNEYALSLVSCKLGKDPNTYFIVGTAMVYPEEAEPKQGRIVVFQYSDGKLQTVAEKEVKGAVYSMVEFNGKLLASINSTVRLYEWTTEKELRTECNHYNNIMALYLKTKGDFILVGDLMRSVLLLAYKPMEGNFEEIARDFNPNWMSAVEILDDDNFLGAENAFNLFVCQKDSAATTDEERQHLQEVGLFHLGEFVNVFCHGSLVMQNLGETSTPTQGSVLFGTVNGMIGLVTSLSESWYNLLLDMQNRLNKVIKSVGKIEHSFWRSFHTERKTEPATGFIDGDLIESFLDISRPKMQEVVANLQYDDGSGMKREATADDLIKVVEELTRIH
T2 sequence (Q96SW2 whole entry, looked up): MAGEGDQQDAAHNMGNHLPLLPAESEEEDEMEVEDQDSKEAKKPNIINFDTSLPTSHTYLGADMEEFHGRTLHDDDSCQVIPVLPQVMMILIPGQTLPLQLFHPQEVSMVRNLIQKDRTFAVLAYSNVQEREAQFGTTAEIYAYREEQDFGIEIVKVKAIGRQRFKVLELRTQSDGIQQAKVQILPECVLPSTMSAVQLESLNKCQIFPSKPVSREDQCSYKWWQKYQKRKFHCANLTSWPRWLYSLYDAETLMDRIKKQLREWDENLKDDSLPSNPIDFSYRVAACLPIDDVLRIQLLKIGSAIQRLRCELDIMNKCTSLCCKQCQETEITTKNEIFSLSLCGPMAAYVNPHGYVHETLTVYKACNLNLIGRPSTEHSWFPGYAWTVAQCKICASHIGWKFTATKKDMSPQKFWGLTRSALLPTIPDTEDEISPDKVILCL

Take `O=C1CCC(N2Cc3c(CCCCCNC(=O)c4ccc(NC(=O)[C@@H]5NC6(CCCCC6)[C@@]6(C(=O)Nc7cc(Cl)ccc76)[C@H]5c5cccc(Cl)c5F)cc4)cccc3C2=O)C(=O)N1` (stereo partly drawn): the outcome in [1], in test [4], in test [5], in test [6], in test [7] and in test [8] was Active. The outcome in [9], in test [10] and in [11] was Active. Besides, the “growth inhibition (GI)” value with HL-60, in the test filed under Homo sapiens, in the test with MDA-MB-231 [2] and in the test with MDA-MB-468 [3] was “inactive” in each case. For the same compound, the 50% inhibitory concentration (IC50) in the test with MDA-MB-231 [12], in the test with MDA-MB-231 [13], with MDA-MB-468 [14], with MDA-MB-468 [15], with MDA-MB-231 [16] and with MDA-MB-468 [17] was above 3 µM each time. For the same compound, the IC50 is 0.0079 µM with RS4-11 and above 10 µM in test [20]. Moreover, the result in test [18] and in test [19] was inactive.

In general, IC50 refers to the point on the concentration scale where inhibition reaches its midpoint.
